Series [1] concerns MT4. Put plainly: Cytotoxicity against human MT4 cells assessed as decrease in cell viability. Type of series: cell-based. Put shortly:
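MT-4 viability was measured by automated propidium iodide-based cell counting, enumerating total and dead cells in untreated and compound-treated cultures.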

For series [2], the system named is Human alphaherpesvirus 1. Kind of series: Antiviral activity against HSV1 KOS infected in HEL cells assessed as inhibition of virus-induced cytopathicity. Type of series: functional, organism-based. The settings on record: Human alphaherpesvirus 1, KOS. In outline: (§1)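 Confluent human embryonic lung fibroblast monolayers inoculated with 100 CCID50 virus. After 1–2 h adsorption, residual virus was removed and cultures were incubated with varying compound concentrations. Cytopathicity was scored once untreated infected controls reached full cytopathicity.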
(Damage to the host cells serves as the signal in cytopathic effect assays.)

The next series has as its system Human alphaherpesvirus 2. Put plainly: Antiviral activity against HSV2 G infected in HEL cells assessed as inhibition of virus-induced cytopathicity. It counts as functional, organism-based. The conditions noted are these: Human alphaherpesvirus 2, strain G. Put shortly: as §1
Series [3] relates to Human alphaherpesvirus 1. Put plainly: Antiviral activity against acyclovir […]-resistant thymidine kinase-deficient HSV1 KOS infected in HEL cells assessed as inhibition of virus-induced cytopathicity. Type of series: functional, organism-based. The settings on record: Human alphaherpesvirus 1, KOS. Put shortly:
as §1

The nature of series [4]: Cytotoxicity against HEL cells assessed as concentration required to cause alteration in cell alteration by microscopically. Type of series: cell-based. The settings on record: human.
A further series concerns HEL. Kind of series: Cytotoxicity against HEL cells assessed as inhibition of cell proliferation. The settings on record: Homo sapiens. Type of series: cell-based.
In series [5] the test system is Human immunodeficiency virus 1. Put plainly: Antiviral activity against HIV1 3B/Lai infected in human CEM cells assessed as inhibition of virus-induced cytopathicity after 4 days. The settings on record: Human immunodeficiency virus 1, 3B/Lai, CCRF-CEM, 96 h. Type of series: functional, organism-based. Put shortly:
(§2)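 Human CEM cells (~3 × 10^5 cells/mL) infected with 100 CCID50 per mL of HIV-1(IIIB) or HIV-2(ROD), then seeded into wells holding compound dilutions. Incubated 4 days at 37°C. Giant cell formation was scored microscopically.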

Series [6] relates to Human immunodeficiency virus 2. Put plainly: Antiviral activity against HIV2 ROD infected in human CEM cells assessed as inhibition of virus-induced cytopathicity after 4 days. Type of series: functional, organism-based. The settings on record: Human immunodeficiency virus 2, ISOLATE ROD, CCRF-CEM, 96 h. In outline: as §2
Series [7] deals with MT4. Put plainly: Cytotoxicity against human MT4 cells assessed as inhibition of cell proliferation. Type of series: cell-based.
In series [8] the test system is Human immunodeficiency virus 1. Kind of series: Antiviral activity against HIV1 3B/Lai infected in human MT4 cells assessed as suppression of p24 production after 3 days. Type of series: functional, organism-based. The conditions noted are these: Human immunodeficiency virus 1, 3B/Lai, MT4, 72 h. Put shortly: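 MT-4 cells (1 × 10^4 cells/mL) in fresh medium infected with X4LAI.04 stock, 10 μL (0.7 ng p24) per mL of cell suspension. Mixed with medium carrying compound dilutions and kept at 37°C. After 3 days, p24 was measured in culture supernatants.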

A further series deals with CCRF-CEM. Kind of series: Cytotoxicity against human CEM cells assessed as decrease in cell viability. It counts as cell-based.

As for `C[C@H](NP(=O)(OCCOCn1cnc2c(=O)[nH]c(N)nc21)Oc1cccc2ccccc12)C(=O)OC(C)(C)C` (some centres undefined), the figures for the IC50 with MT4 [1], with HEL and in the series on CCRF-CEM were > 150 µM, > 100 µM and > 100 µM, respectively. The EC50 with Human alphaherpesvirus 1 [2] is > 100 µM; in the series on Human alphaherpesvirus 2, 50 µM; in the series with Human alphaherpesvirus 1 [3], > 100 µM; in [5], > 100 µM; in series [6], > 100 µM; in series [8], > 150 µM. Moreover, in series [4], the MCC was > 50 µM. Further, in the series on MT4 [7], the CC50 is > 150 µM.

Take `CC(C)OC(=O)[C@H](C)NP(=O)(OCCOCn1cnc2c(=O)[nH]c(N)nc21)Oc1ccccc1` (some centres undefined): the IC50 with MT4 [1] is > 150 µM; in the series on HEL, > 100 µM; with CCRF-CEM, > 100 µM. Further, the EC50 with Human alphaherpesvirus 1 [2] is 10 µM; with Human alphaherpesvirus 2, 8.5 µM; with Human alphaherpesvirus 1 [3], 27 µM; in series [6], > 100 µM; in [8], > 150 µM. Moreover, the MCC in series [4] is > 50 µM. In addition, the CC50 with MT4 [7] was > 150 µM.

Regarding `CC(C)OC(=O)[C@H](C)NP(=O)(OCCOCn1cnc2c(=O)[nH]c(N)nc21)Oc1cccc2ccccc12` (some centres undefined), the IC50 is 72.5 µM in the series with MT4 [1], > 100 µM with HEL and 36 µM with CCRF-CEM. Also, the EC50 in the series with Human alphaherpesvirus 1 [2] was 15 µM; in the series on Human alphaherpesvirus 2, 10 µM; in the series on Human alphaherpesvirus 1 [3] it was ≥ 45 µM; in series [5], 6.2 µM; in series [6], 12 µM; in [8], 5.4 µM. In series [4], the MCC was > 50 µM. The CC50 with MT4 [7] is > 150 µM.

Regarding `COC(=O)[C@H](C)NP(=O)(OCCOCn1cnc2c(=O)[nH]c(N)nc21)Oc1cccc2ccccc12` (some centres undefined), the IC50 in the series on MT4 [1] is 18.7 µM; with HEL, > 100 µM. Further, the EC50 in the series on Human alphaherpesvirus 1 [2] stood at 16 µM; in the series with Human alphaherpesvirus 2, 10 µM; with Human alphaherpesvirus 1 [3], 79 µM; in series [5], 10 µM; in [6], 13 µM; in series [8], 4.7 µM. The MCC in [4] is > 50 µM. Further, the 50% cytotoxic concentration (CC50) with MT4 [7] is > 150 µM.

In the case of `C[C@H](NP(=O)(OCCOCn1cnc2c(=O)[nH]c(N)nc21)Oc1ccccc1)C(=O)OCc1ccccc1` (some centres undefined), the IC50 was found to be 33.8 µM in the series on MT4 [1], 91 µM in the series with HEL and 42 µM in the series on CCRF-CEM. For the same molecule, the EC50 with Human alphaherpesvirus 1 [2] stood at 8 µM; in the series on Human alphaherpesvirus 2 it was 4 µM; with Human alphaherpesvirus 1 [3], 15 µM; in series [5], 16 µM; in series [6], 11 µM; in series [8] it was 5.7 µM. In addition, the MCC in series [4] is > 50 µM. Besides, the CC50 in the series on MT4 [7] was > 150 µM.

With `CCOC(=O)[C@H](C)NP(=O)(OCCOCn1cnc2c(=O)[nH]c(N)nc21)Oc1cccc2ccccc12` (some centres undefined), the IC50 is 12 µM in the series on MT4 [1], > 100 µM with HEL and 32 µM in the series on CCRF-CEM. Also, the EC50 in the series with Human alphaherpesvirus 1 [2] amounted to 32 µM; in the series on Human alphaherpesvirus 2 it was 9.5 µM; with Human alphaherpesvirus 1 [3] it was 32 µM; in [5] it was 12 µM; in series [6] it was 42 µM; in series [8], 1.7 µM. In [4], the MCC is > 150 µM. The CC50 in the series on MT4 [7] is > 150 µM.

The IC50 is the midpoint of a concentration-inhibition curve. The EC50 is the concentration at which the effect is half-maximal. As usually defined, the CC50 is the concentration giving 50% cytotoxicity.

The values are drawn from ChEMBL document CHEMBL1153518 (J Med Chem, 2009).
